Assay results as given in ChEMBL document CHEMBL1782048, “Novel 1-(2-aminopyrazin-3-yl)methyl-2-thioureas as potent inhibitors of mitogen-activated protein kinase-activated protein kinase 2 (MK-2)” (Bioorg Med Chem Lett, 2009).

Legend:
[1] = target: MAP kinase-activated protein kinase 2 (Homo sapiens, UniProt P49137); assay: Inhibition of MK2 using biotin-LCAYSRALSRQLSSGVSEIRH substrate
THP-1 = assay: Inhibition of LPS-induced TNFalpha production in human THP1 cells after 4 hrs by ELISA; conditions: THP-1, 4 h
Mus musculus = assay: Antiinflammatory activity in BALB/c mouse assessed as inhibition of LPS-stimulated TNFalpha production at 10 mg/kg, iv after 1.5 hrs; type: functional
Procedure, shortened: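 Female Balb/c mice, 12 weeks old, dosed iv at 10 mg/kg in DMSO/Cremophor/saline (or vehicle alone) just before injection of 10 µg/mouse LPS (E. coli serotype 0111:B4) plus 800 mg/kg D-galactosamine in saline. Animals euthanized 90 min later; plasma TNF measured by ELISA.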

[2] = Inhibition of AMPK at 10 uM
[3] = Clearance in rat; type: ADME, organism-based; conditions: in vivo
[4] = Half life in rat; type: ADME, organism-based; conditions: in vivo
Rattus norvegicus = species on record: Rattus norvegicus; assay: Normalized AUC in rat; type: ADME, organism-based; conditions: in vivo
[5] = target: Ribosomal protein S6 kinase alpha-5 (Homo sapiens) (UniProt O75582); assay: Inhibition of RPS6KA5 at 10 uM
[6] = target: Ribosomal protein S6 kinase alpha-1 (Homo sapiens) (UniProt Q15418); assay: Inhibition of RPS6KA1 at 10 uM
[7] = Oral bioavailability AUC in rat; type: ADME, organism-based; conditions: in vivo
[8] = target: T1, MAP kinase-activated protein kinase 5 (Homo sapiens) (UniProt Q8IW41); assay: Inhibition of MK5 at 1 uM
T1 sequence (whole entry): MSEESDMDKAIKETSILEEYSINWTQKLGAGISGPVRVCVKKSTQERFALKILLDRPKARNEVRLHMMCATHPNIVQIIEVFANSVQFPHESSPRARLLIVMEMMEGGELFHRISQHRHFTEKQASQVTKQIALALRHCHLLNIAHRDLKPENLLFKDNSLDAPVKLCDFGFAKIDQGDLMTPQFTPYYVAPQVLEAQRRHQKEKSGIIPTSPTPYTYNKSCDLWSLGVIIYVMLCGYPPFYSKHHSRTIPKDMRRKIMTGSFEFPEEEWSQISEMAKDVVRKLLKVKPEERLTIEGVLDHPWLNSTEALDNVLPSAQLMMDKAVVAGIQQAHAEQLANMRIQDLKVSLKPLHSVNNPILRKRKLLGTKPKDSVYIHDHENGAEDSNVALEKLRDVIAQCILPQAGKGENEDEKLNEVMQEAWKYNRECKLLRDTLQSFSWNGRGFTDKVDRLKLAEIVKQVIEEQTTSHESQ

Chain of MAP kinase-activated protein kinase 2 (P49137 whole entry): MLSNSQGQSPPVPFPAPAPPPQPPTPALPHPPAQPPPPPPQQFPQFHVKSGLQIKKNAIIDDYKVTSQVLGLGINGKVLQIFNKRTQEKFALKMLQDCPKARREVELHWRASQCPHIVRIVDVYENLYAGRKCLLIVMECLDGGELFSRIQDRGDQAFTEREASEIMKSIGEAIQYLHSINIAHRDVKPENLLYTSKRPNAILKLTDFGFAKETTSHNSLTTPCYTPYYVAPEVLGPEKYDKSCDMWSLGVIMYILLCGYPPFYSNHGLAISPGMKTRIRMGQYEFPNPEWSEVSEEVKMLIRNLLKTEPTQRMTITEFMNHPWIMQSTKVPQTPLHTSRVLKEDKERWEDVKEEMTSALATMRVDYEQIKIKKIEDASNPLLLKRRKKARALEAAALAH
Chain of Ribosomal protein S6 kinase alpha-5 (Homo sapiens) (O75582 whole entry, looked up): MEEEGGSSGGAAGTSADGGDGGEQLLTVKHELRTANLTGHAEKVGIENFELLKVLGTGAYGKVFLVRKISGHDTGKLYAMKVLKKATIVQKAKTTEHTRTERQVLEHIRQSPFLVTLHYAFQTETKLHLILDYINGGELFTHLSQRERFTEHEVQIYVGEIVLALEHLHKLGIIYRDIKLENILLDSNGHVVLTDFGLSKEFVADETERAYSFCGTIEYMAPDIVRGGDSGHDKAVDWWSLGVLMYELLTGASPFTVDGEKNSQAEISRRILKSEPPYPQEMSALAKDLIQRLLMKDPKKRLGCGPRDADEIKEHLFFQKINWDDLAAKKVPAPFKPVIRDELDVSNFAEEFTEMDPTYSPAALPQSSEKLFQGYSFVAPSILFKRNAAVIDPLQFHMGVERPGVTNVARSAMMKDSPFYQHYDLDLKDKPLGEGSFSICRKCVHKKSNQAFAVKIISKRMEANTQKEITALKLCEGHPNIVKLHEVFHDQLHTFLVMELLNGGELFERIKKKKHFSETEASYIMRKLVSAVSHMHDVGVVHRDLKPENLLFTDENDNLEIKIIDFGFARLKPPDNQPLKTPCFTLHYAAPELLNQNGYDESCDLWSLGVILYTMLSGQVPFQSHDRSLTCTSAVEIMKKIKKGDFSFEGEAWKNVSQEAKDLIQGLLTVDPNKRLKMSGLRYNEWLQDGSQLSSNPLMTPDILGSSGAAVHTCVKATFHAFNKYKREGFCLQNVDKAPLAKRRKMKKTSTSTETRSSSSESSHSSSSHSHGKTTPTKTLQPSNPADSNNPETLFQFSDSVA
Chain of Ribosomal protein S6 kinase alpha-1 (Homo sapiens) (Q15418 whole entry): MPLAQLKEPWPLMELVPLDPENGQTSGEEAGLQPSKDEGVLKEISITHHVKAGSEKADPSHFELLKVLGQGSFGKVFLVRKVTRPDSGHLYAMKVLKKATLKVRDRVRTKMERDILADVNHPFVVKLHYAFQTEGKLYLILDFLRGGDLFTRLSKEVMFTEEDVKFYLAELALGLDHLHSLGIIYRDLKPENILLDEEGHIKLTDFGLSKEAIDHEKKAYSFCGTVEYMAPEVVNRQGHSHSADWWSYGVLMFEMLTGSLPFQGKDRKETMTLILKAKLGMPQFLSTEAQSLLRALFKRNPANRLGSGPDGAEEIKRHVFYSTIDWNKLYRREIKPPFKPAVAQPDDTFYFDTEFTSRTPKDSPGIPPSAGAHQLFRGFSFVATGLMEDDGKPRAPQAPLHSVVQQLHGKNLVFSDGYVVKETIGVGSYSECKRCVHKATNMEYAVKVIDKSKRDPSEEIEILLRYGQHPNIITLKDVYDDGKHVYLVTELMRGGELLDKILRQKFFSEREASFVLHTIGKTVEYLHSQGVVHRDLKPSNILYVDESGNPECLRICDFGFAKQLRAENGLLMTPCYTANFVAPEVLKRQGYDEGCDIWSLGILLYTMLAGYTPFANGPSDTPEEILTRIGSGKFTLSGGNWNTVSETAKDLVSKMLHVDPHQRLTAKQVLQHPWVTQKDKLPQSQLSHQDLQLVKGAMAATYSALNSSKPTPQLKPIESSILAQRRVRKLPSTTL

IC50 [1] [µM] | Structure (SMILES) | further results
> 20 | Cc1cnc(N)c(CNC(=S)Nc2ccc3c(c2)[nH]c(=O)n3C)n1 | 
27 | Cc1cnc(N)c(CNC(=S)Nc2ccc3c(c2)CC(=O)N3)n1 | 
 | CC(C)(C)NC(=O)Nc1ccc(NC(=S)NCc2nc(C3CC3)cnc2N)cc1 | IC50 (THP-1): 1.4 µM
> 40 | Nc1ncc(Cl)nc1CNC(=S)Nc1ccc(-n2cnnn2)cc1 | 
> 50 | CCOc1nc(N)c(CNC(=S)Nc2ccccc2)nc1Cl | 
0.015 | Nc1ncc(C2CC2)nc1CNC(=S)Nc1ccc2[nH]c(=O)oc2c1 | inhibition in vivo at 10 mg/kg (Mus musculus): 75%; IC50 (THP-1): 1.7 µM
3.2 | Nc1ncc(Cl)nc1CNC(=S)Nc1cccc2ccccc12 | 
91 | Nc1ncc(Cl)nc1CNC(=S)NC(=O)c1ccccc1 | 
> 20 | Nc1ncc(Cl)nc1CNC(=S)Nc1ccccc1-c1ccccc1 | 
 | CC(C)(C)OC(=O)Nc1ccc(NC(=S)NCc2nc(C3CC3)cnc2N)cc1 | IC50 (THP-1): 3.2 µM
3.6 | Cc1ccccc1NC(=S)NCc1nc(Cl)cnc1N | 
> 50 | CSc1nc(N)c(CNC(=S)Nc2ccccc2)nc1Cl | 
3.1 | Nc1ncc(Cl)nc1CNC(=S)Nc1ccc(Br)cc1 | 
 | CCCCc1cnc(N)c(CNC(=S)Nc2ccc3[nH]c(=O)oc3c2)n1 | IC50 (THP-1): 3.8 µM
15 | Cc1cnc(N)c(CNC(=S)Nc2ccc3[nH]c(=O)[nH]c3c2)n1 | 
> 50 | Nc1ncc(C(F)(F)F)nc1CNC(=S)Nc1ccccc1 | 
40 | Nc1ncc(Cl)nc1CNC(=S)Nc1ccc(Cl)c(Cl)c1 | 
3.7 | Nc1ncc(Cl)nc1CNC(=S)Nc1ccc(Cl)cc1 | 
12 | Nc1ncc(Cl)nc1CNC(=S)NC1CC1 | 
> 50 | Nc1ncc(Cl)nc1CNC(=S)NCCc1ccccc1 | 
2.7 | Cc1ccc(NC(=S)NCc2nc(Cl)cnc2N)cc1 | 

IC50 [1] [µM] | Structure (SMILES) | further results
2 | Nc1ncc(Cl)nc1CNC(=S)Nc1ccccc1F | 
2.5 | CC(C)(C)NC(=S)NCc1nc(Cl)cnc1N | 
> 50 | CN(C)c1nc(N)c(CNC(=S)Nc2ccccc2)nc1Cl | 
15 | Cc1cnc(N)c(CNC(=S)Nc2ccc3[nH]c(=O)sc3c2)n1 | 
36 | Nc1ncc(Cl)nc1CNC(=S)NCc1ccccc1 | 
35 | Nc1ncc(Cl)nc1CNC(=S)NC1CCCCCC1 | 
0.045 | CCCc1cnc(N)c(CNC(=S)Nc2ccc(NC(=O)OC(C)(C)C)cc2)n1 | inhibition [2]: > 70%; clearance [3]: 2.5 mL/min/kg; inhibition in vivo at 10 mg/kg (Mus musculus): 62%; half-life [4]: 48 min; AUC/dose (Rattus norvegicus): 3.3 µM·kg·h/mg; IC50 (THP-1): 3 µM; inhibition [5]: > 70%; inhibition [6]: > 70%; bioavailability [7]: 19%
 | CCc1cnc(N)c(CNC(=S)Nc2ccc(NC(=O)OC(C)(C)C)cc2)n1 | IC50 (THP-1): 4 µM
13 | CC(C)NC(=S)NCc1nc(Cl)cnc1N | 
2 | Nc1ccc(NC(=S)NCc2nc(Cl)cnc2N)cc1 | 
53 | Nc1ncc(Cl)nc1CNC(=S)NC1CCCC1 | 
1.1 | Nc1ncc(Cl)nc1CNC(=S)Nc1ccccc1Cl | 
3.8 | Cc1cnc(N)c(CNC(=S)Nc2ccc(NC(=O)Cc3ccccc3)cc2)n1 | 
9.3 | Cc1cccc(NC(=S)NCc2nc(Cl)cnc2N)c1 | 
11.3 | Nc1ncc(Cl)nc1CNC(=S)Nc1cccc(Cl)c1 | 
27 | Nc1ncc(Cl)nc1CNC(=S)Nc1cc(Cl)cc(Cl)c1 | 
14 | Cc1cnc(N)c(CNC(=S)Nc2ccc3oc(=O)[nH]c3c2)n1 | 
> 50 | CCN(CC)CCCNC(=S)NCc1nc(Cl)cnc1N | 
0.58 | Cc1cnc(N)c(CNC(=S)Nc2ccc(NC(=O)c3ccccc3)cc2)n1 | 
4.3 | Nc1ncc(Cl)nc1CNC(=S)Nc1ccc(Cl)cc1Cl | 
 | CCCc1cnc(N)c(CNC(=S)Nc2ccc3[nH]c(=O)oc3c2)n1 | clearance [3]: 12.9 mL/min/kg; inhibition in vivo at 10 mg/kg (Mus musculus): 70%; half-life [4]: 18 min; AUC/dose (Rattus norvegicus): 0.3 µM·kg·h/mg; IC50 (THP-1): 0.75 µM; inhibition [8]: > 70%; bioavailability [7]: 8%

Structure (SMILES) | IC50 [1] [µM] | further results
Cc1cnc(N)c(CNC(=S)Nc2ccc(NC(=O)Oc3ccccc3)cc2)n1 | 0.73 | 
